Laboratory results reported in ChEMBL document CHEMBL3994637, “Broad spectrum anti-infective properties of benzisothiazolones and the parallels in their anti-bacterial and anti-fungal effects” (Bioorg Med Chem Lett, 2017).
Values after ≈ are worked out from the molar mass of the structure shown.

Columns and labels:
Type in all cases: functional
Staphylococcus aureus [1] = assay: Antibacterial activity against Staphylococcus aureus ATCC 29213 by broth microdilution method
Pseudomonas aeruginosa = assay: Antibacterial activity against Pseudomonas aeruginosa ATCC BAA-427 by broth microdilution method
Summary of the method: (§1)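 Bacteria were tested by the NCCLS method in Mueller Hinton broth, with gentamicin and norfloxacin as reference drugs.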

Staphylococcus aureus [2] = assay: Antibacterial activity against methicillin-resistant Staphylococcus aureus ATCC 700699 by broth microdilution method; conditions: Mu50
Klebsiella pneumoniae = assay: Antibacterial activity against Klebsiella pneumoniae ATCC 27736 by broth microdilution method; summary of the method: as §1
Escherichia coli = assay: Antibacterial activity against Escherichia coli ATCC 9637 by broth microdilution method; conditions: W; summary of the method: as §1
Staphylococcus aureus [3] = assay: Antibacterial activity against Staphylococcus aureus ATCC 25923 by broth microdilution method
Cryptococcus neoformans = assay: Anti-fungal activity against Cryptococcus neoformans after 48 hrs by broth microdilution method
Sporothrix schenckii = assay: Anti-fungal activity against Sporothrix schenckii after 48 hrs by broth microdilution method
Candida albicans = assay: Anti-fungal activity against Candida albicans after 48 hrs by broth microdilution method
Plasmodium falciparum = assay: Antimalarial activity against chloroquine-sensitive Plasmodium falciparum 3D7 after 72 hrs by SYBR Green-1 staining based fluorescence assay; conditions: 3D7, 72 h
Aspergillus fumigatus = assay: Anti-fungal activity against Aspergillus fumigatus after 48 hrs by broth microdilution method
Candida parapsilosis = assay: Anti-fungal activity against Candida parapsilosis ATCC 22019 after 48 hrs by broth microdilution method; conditions: Lodderomyces parapsilosis, ATCC 22019, 48 h
[4] = system: Trichophyton mentagrophytes; assay: Anti-fungal activity against Trichophyton mentagrophytes after 48 hrs by broth microdilution method

GENTAMICIN
MIC (Staphylococcus aureus [1]): 0.78 µg/mL | MIC (Pseudomonas aeruginosa): > 50 µg/mL | MIC (Staphylococcus aureus [2]): > 50 µg/mL | MIC (Klebsiella pneumoniae): 0.78 µg/mL | MIC (Escherichia coli): 6.25 µg/mL | MIC (Staphylococcus aureus [3]): 6.25 µg/mL

Nc1ccccc1-n1sc2ccccc2c1=O
IC50 (Cryptococcus neoformans): 1.9 µg/mL (≈ 7.84 µM) | MIC (Cryptococcus neoformans): 2.3 µg/mL (≈ 9.49 µM) | IC50 (Sporothrix schenckii): 5.7 µg/mL (≈ 23.5 µM) | MIC (Sporothrix schenckii): 11.7 µg/mL (≈ 48.3 µM) | IC50 (Staphylococcus aureus [1]): > 50 µg/mL | MIC (Staphylococcus aureus [1]): > 50 µg/mL | IC50 (Pseudomonas aeruginosa): > 50 µg/mL | MIC (Pseudomonas aeruginosa): > 50 µg/mL | IC50 (Staphylococcus aureus [2]): > 50 µg/mL | MIC (Staphylococcus aureus [2]): > 50 µg/mL | IC50 (Candida albicans): 2.6 µg/mL (≈ 10.7 µM) | MIC (Candida albicans): 4.3 µg/mL (≈ 17.7 µM) | IC50 (Plasmodium falciparum): > 2000 nM | IC50 (Klebsiella pneumoniae): > 50 µg/mL | MIC (Klebsiella pneumoniae): > 50 µg/mL | IC50 (Escherichia coli): > 50 µg/mL | MIC (Escherichia coli): > 50 µg/mL | IC50 (Staphylococcus aureus [3]): > 50 µg/mL | MIC (Staphylococcus aureus [3]): > 50 µg/mL | MIC (Aspergillus fumigatus): 12.5 µg/mL (≈ 51.6 µM) | IC50 (Candida parapsilosis): > 50 µg/mL | MIC (Candida parapsilosis): > 50 µg/mL | MIC [4]: 3.3 µg/mL (≈ 13.6 µM)

CC(=O)Nc1ccccc1-n1sc2ccccc2c1=O
IC50 (Cryptococcus neoformans): > 50 µg/mL | MIC (Cryptococcus neoformans): > 50 µg/mL | IC50 (Sporothrix schenckii): > 50 µg/mL | MIC (Sporothrix schenckii): > 50 µg/mL | IC50 (Staphylococcus aureus [1]): > 50 µg/mL | MIC (Staphylococcus aureus [1]): > 50 µg/mL | IC50 (Pseudomonas aeruginosa): > 50 µg/mL | MIC (Pseudomonas aeruginosa): > 50 µg/mL | IC50 (Staphylococcus aureus [2]): > 50 µg/mL | MIC (Staphylococcus aureus [2]): > 50 µg/mL | IC50 (Candida albicans): > 50 µg/mL | MIC (Candida albicans): > 50 µg/mL | IC50 (Plasmodium falciparum): > 2000 nM | IC50 (Klebsiella pneumoniae): > 50 µg/mL | MIC (Klebsiella pneumoniae): > 50 µg/mL | IC50 (Escherichia coli): > 50 µg/mL | MIC (Escherichia coli): > 50 µg/mL | IC50 (Staphylococcus aureus [3]): > 50 µg/mL | MIC (Staphylococcus aureus [3]): > 50 µg/mL | IC50 (Aspergillus fumigatus): > 50 µg/mL | MIC (Aspergillus fumigatus): > 50 µg/mL | IC50 (Candida parapsilosis): > 50 µg/mL | MIC (Candida parapsilosis): > 50 µg/mL | IC50 [4]: > 50 µg/mL | MIC [4]: > 50 µg/mL

COC(=O)[C@H](CC(C)C)n1sc2ccccc2c1=O
IC50 (Cryptococcus neoformans): 8.6 µg/mL (≈ 30.8 µM) | MIC (Cryptococcus neoformans): 10.5 µg/mL (≈ 37.6 µM) | IC50 (Sporothrix schenckii): 2.9 µg/mL (≈ 10.4 µM) | MIC (Sporothrix schenckii): 20.4 µg/mL (≈ 73 µM) | IC50 (Staphylococcus aureus [1]): 2.7 µg/mL (≈ 9.66 µM) | MIC (Staphylococcus aureus [1]): 6.9 µg/mL (≈ 24.7 µM) | IC50 (Pseudomonas aeruginosa): > 50 µg/mL | MIC (Pseudomonas aeruginosa): > 50 µg/mL | IC50 (Staphylococcus aureus [2]): 2.1 µg/mL (≈ 7.52 µM) | MIC (Staphylococcus aureus [2]): 3.5 µg/mL (≈ 12.5 µM) | IC50 (Candida albicans): 1.5 µg/mL (≈ 5.37 µM) | MIC (Candida albicans): 1.9 µg/mL (≈ 6.8 µM) | IC50 (Plasmodium falciparum): > 2000 nM | IC50 (Klebsiella pneumoniae): > 50 µg/mL | MIC (Klebsiella pneumoniae): > 50 µg/mL | IC50 (Escherichia coli): > 50 µg/mL | MIC (Escherichia coli): > 50 µg/mL | IC50 (Staphylococcus aureus [3]): 2.1 µg/mL (≈ 7.52 µM) | MIC (Staphylococcus aureus [3]): 3.5 µg/mL (≈ 12.5 µM) | MIC (Aspergillus fumigatus): > 50 µg/mL | IC50 (Candida parapsilosis): 2.4 µg/mL (≈ 8.59 µM) | MIC (Candida parapsilosis): 4.9 µg/mL (≈ 17.5 µM) | IC50 [4]: 6.2 µg/mL (≈ 22.2 µM) | MIC [4]: 11.4 µg/mL (≈ 40.8 µM)

COC(=O)[C@H](C)n1sc2ccccc2c1=O
IC50 (Cryptococcus neoformans): 1.4 µg/mL (≈ 5.9 µM) | MIC (Cryptococcus neoformans): 2 µg/mL (≈ 8.43 µM) | IC50 (Sporothrix schenckii): 2.9 µg/mL (≈ 12.2 µM) | MIC (Sporothrix schenckii): 12.2 µg/mL (≈ 51.4 µM) | IC50 (Staphylococcus aureus [1]): 6.4 µg/mL (≈ 27 µM) | MIC (Staphylococcus aureus [1]): 8.4 µg/mL (≈ 35.4 µM) | IC50 (Pseudomonas aeruginosa): > 50 µg/mL | MIC (Pseudomonas aeruginosa): > 50 µg/mL | IC50 (Staphylococcus aureus [2]): 0.84 µg/mL (≈ 3.54 µM) | MIC (Staphylococcus aureus [2]): 0.87 µg/mL (≈ 3.67 µM) | IC50 (Candida albicans): 1.9 µg/mL (≈ 8.01 µM) | MIC (Candida albicans): 2.7 µg/mL (≈ 11.4 µM) | IC50 (Plasmodium falciparum): > 2000 nM | IC50 (Klebsiella pneumoniae): > 50 µg/mL | MIC (Klebsiella pneumoniae): > 50 µg/mL | IC50 (Escherichia coli): > 50 µg/mL | MIC (Escherichia coli): > 50 µg/mL | IC50 (Staphylococcus aureus [3]): 2 µg/mL (≈ 8.43 µM) | MIC (Staphylococcus aureus [3]): 3 µg/mL (≈ 12.6 µM) | MIC (Aspergillus fumigatus): 25 µg/mL (≈ 105 µM) | MIC (Candida parapsilosis): 12.5 µg/mL (≈ 52.7 µM) | IC50 [4]: 11.4 µg/mL (≈ 48 µM) | MIC [4]: 12 µg/mL (≈ 50.6 µM)

COC(=O)[C@H](c1ccccc1)n1sc2ccccc2c1=O
IC50 (Cryptococcus neoformans): > 50 µg/mL | MIC (Cryptococcus neoformans): > 50 µg/mL | IC50 (Sporothrix schenckii): > 50 µg/mL | MIC (Sporothrix schenckii): > 50 µg/mL | IC50 (Staphylococcus aureus [1]): 13.5 µg/mL (≈ 45.1 µM) | MIC (Staphylococcus aureus [1]): 18.7 µg/mL (≈ 62.5 µM) | IC50 (Pseudomonas aeruginosa): > 50 µg/mL | MIC (Pseudomonas aeruginosa): > 50 µg/mL | IC50 (Staphylococcus aureus [2]): 2.6 µg/mL (≈ 8.69 µM) | MIC (Staphylococcus aureus [2]): 4.2 µg/mL (≈ 14 µM) | IC50 (Candida albicans): > 50 µg/mL | MIC (Candida albicans): > 50 µg/mL | IC50 (Plasmodium falciparum): > 2000 nM | IC50 (Klebsiella pneumoniae): > 50 µg/mL | MIC (Klebsiella pneumoniae): > 50 µg/mL | IC50 (Escherichia coli): > 50 µg/mL | MIC (Escherichia coli): > 50 µg/mL | IC50 (Staphylococcus aureus [3]): 1.1 µg/mL (≈ 3.67 µM) | MIC (Staphylococcus aureus [3]): 1.5 µg/mL (≈ 5.01 µM) | IC50 (Aspergillus fumigatus): > 50 µg/mL | MIC (Aspergillus fumigatus): > 50 µg/mL | IC50 (Candida parapsilosis): > 50 µg/mL | MIC (Candida parapsilosis): > 50 µg/mL | IC50 [4]: > 50 µg/mL | MIC [4]: > 50 µg/mL

O=c1c2ccccc2sn1-c1ccccc1-n1sc2ccccc2c1=O
IC50 (Cryptococcus neoformans): 13.7 µg/mL (≈ 36.4 µM) | MIC (Cryptococcus neoformans): 14.4 µg/mL (≈ 38.3 µM) | IC50 (Sporothrix schenckii): > 50 µg/mL | MIC (Sporothrix schenckii): > 50 µg/mL | IC50 (Staphylococcus aureus [1]): 6.3 µg/mL (≈ 16.7 µM) | MIC (Staphylococcus aureus [1]): 6.5 µg/mL (≈ 17.3 µM) | IC50 (Pseudomonas aeruginosa): > 50 µg/mL | MIC (Pseudomonas aeruginosa): > 50 µg/mL | IC50 (Staphylococcus aureus [2]): 4.7 µg/mL (≈ 12.5 µM) | MIC (Staphylococcus aureus [2]): 10.2 µg/mL (≈ 27.1 µM) | IC50 (Candida albicans): 14.2 µg/mL (≈ 37.7 µM) | MIC (Candida albicans): 25 µg/mL (≈ 66.4 µM) | IC50 (Plasmodium falciparum): > 2000 nM | IC50 (Klebsiella pneumoniae): > 50 µg/mL | MIC (Klebsiella pneumoniae): > 50 µg/mL | IC50 (Escherichia coli): > 50 µg/mL | MIC (Escherichia coli): > 50 µg/mL | IC50 (Staphylococcus aureus [3]): 10 µg/mL (≈ 26.6 µM) | MIC (Staphylococcus aureus [3]): 18 µg/mL (≈ 47.8 µM) | IC50 (Aspergillus fumigatus): > 50 µg/mL | MIC (Aspergillus fumigatus): > 50 µg/mL | IC50 (Candida parapsilosis): 15.2 µg/mL (≈ 40.4 µM) | MIC (Candida parapsilosis): 17.1 µg/mL (≈ 45.4 µM) | IC50 [4]: 12.5 µg/mL (≈ 33.2 µM) | MIC [4]: 13.6 µg/mL (≈ 36.1 µM)

OC(Cn1cncn1)(Cn1cncn1)c1ccc(F)cc1F [FLUCONAZOLE]
MIC (Cryptococcus neoformans): 2 µg/mL (≈ 6.53 µM) | MIC (Sporothrix schenckii): 2 µg/mL (≈ 6.53 µM) | MIC (Candida albicans): 1 µg/mL (≈ 3.27 µM) | MIC (Aspergillus fumigatus): > 32 µg/mL | MIC (Candida parapsilosis): 2 µg/mL (≈ 6.53 µM) | MIC [4]: > 32 µg/mL

COC(=O)[C@H](C(C)C)n1sc2ccccc2c1=O
IC50 (Cryptococcus neoformans): 2.5 µg/mL (≈ 9.42 µM) | MIC (Cryptococcus neoformans): 4.5 µg/mL (≈ 17 µM) | IC50 (Sporothrix schenckii): 2.5 µg/mL (≈ 9.42 µM) | MIC (Sporothrix schenckii): 11.9 µg/mL (≈ 44.8 µM) | IC50 (Staphylococcus aureus [1]): 2.6 µg/mL (≈ 9.8 µM) | MIC (Staphylococcus aureus [1]): 4.6 µg/mL (≈ 17.3 µM) | IC50 (Pseudomonas aeruginosa): > 50 µg/mL | MIC (Pseudomonas aeruginosa): > 50 µg/mL | IC50 (Staphylococcus aureus [2]): 0.82 µg/mL (≈ 3.09 µM) | MIC (Staphylococcus aureus [2]): 0.97 µg/mL (≈ 3.66 µM) | IC50 (Candida albicans): 1.2 µg/mL (≈ 4.52 µM) | MIC (Candida albicans): 2.3 µg/mL (≈ 8.67 µM) | IC50 (Plasmodium falciparum): > 2000 nM | IC50 (Klebsiella pneumoniae): > 50 µg/mL | MIC (Klebsiella pneumoniae): > 50 µg/mL | IC50 (Escherichia coli): > 50 µg/mL | MIC (Escherichia coli): > 50 µg/mL | IC50 (Staphylococcus aureus [3]): 2.4 µg/mL (≈ 9.05 µM) | MIC (Staphylococcus aureus [3]): 2.9 µg/mL (≈ 10.9 µM) | MIC (Aspergillus fumigatus): 12.5 µg/mL (≈ 47.1 µM) | IC50 (Candida parapsilosis): 1.6 µg/mL (≈ 6.03 µM) | MIC (Candida parapsilosis): 3.1 µg/mL (≈ 11.7 µM) | IC50 [4]: 1.7 µg/mL (≈ 6.41 µM) | MIC [4]: 2.4 µg/mL (≈ 9.05 µM)
